{"source": "ChEMBL document CHEMBL3868590", "about": "“Quambalarine B, a Secondary Metabolite from Quambalaria cyanescens with Potential Anticancer Properties” (J Nat Prod, 2016)", "key": {"NALM-6": {"test_system": "NALM-6", "experiment": "Cytostatic activity against eFluor670-labelled human NALM6 cells assessed as live cells at 2 umol/L measured on day 5 by Hoechst-33258 staining-based FACS analysis (reference value: 98.6%)", "assay_type": "functional"}, "REH": {"test_system": "REH", "experiment": "Cytostatic activity against eFluor670-labelled human REH cells assessed as live cells at 2 umol/L measured on day 1 by Hoechst-33258 staining-based FACS analysis (reference value: 89.8%)", "assay_type": "functional"}, "[1]": {"experiment": "Cytotoxicity against CD14+ monocytes in human PBMC population assessed as viable cells at 100 umol/L measured after 24 hrs by Hoechst-33258 staining-based FACS analysis (reference value: 13.8%)", "assay_type": "toxicity, cell-based, Monocyte", "conditions": "read-out: Activity", "how_it_was_run": "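PBMC were isolated from blood on a Ficoll-Paque gradient and seeded at 1 × 10^5 cells/well in 400 μL RPMI1640. Cells were exposed to a range of compound concentrations for 24 h. Viable CD3+, CD14+ and CD20+ populations were measured as Hoechst 33258-negative singlets by flow cytometry. EC50 was obtained by five-parameter nonlinear regression.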"}, "Jurkat": {"test_system": "Jurkat", "experiment": "Decrease in C-MYC mRNA level in human Jurkat cells at EC50 measured after 24 hrs by RT-qPCR analysis", "assay_type": "functional, cell-based"}}, "note": "The source made the active and inactive calls. The calls are words filed in the database; no cut-off is given here."}
{"smiles": "CCCCCC(=O)C1=C(O)C(=O)c2c(O)c(O)cc(O)c2C1=O", "values": [{"measurement": "Activity", "setting": "NALM-6", "result": 50.1, "unit": "%"}, {"measurement": "Activity", "setting": "REH", "result": 74.9, "unit": "%"}, {"measurement": "viability at 24 h, 100 µM", "setting": "[1]", "result": 0.21, "unit": "%"}, {"measurement": "Activity", "setting": "Jurkat", "result": "Active"}]}
